Publication PMC7985749 (CNS Drugs, 2021)

Experiments:
Assay type in all cases: in vivo, human
platelet levels = assay: Platelet levels
Procedure, shortened: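 Young volunteers took the test compound or placebo orally once daily for 5 days, 0.2–4 mg/day; older adults took 2.5 mg/day. Platelets were counted in hematology safety blood samples at preset timepoints through 264 h and at follow-up, as % change from baseline. The MID limit included >50% platelet drop or grade ≥1 thrombocytopenia in >50% of active, not placebo, subjects. EC50 and EC80 came from a nonlinear exposure–response fit.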

[1] = Adverse events / TEAEs, MAD cohort
[2] = Adverse events / TEAEs, SAD cohort
[3] = CSF pharmacokinetics substudy; conditions: for Kp at 2 h / Kp at 6 h / Kp at 12 h: CSF / unbound plasma
Procedure, shortened: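 Open-label cohorts of healthy volunteers got a single oral dose of 2 or 4 mg. CSF and plasma were sampled predose and at preset timepoints, n = 3 subjects per timepoint. Levels were measured by GLP-validated LC-MS/MS: ethyl acetate liquid–liquid extraction, C18 column, positive ESI, deuterated internal standard. LLOQ was 50 pg/mL (CSF) and 10 pg/mL (plasma). Unbound plasma concentration was total corrected by an in vitro dialysis fraction unbound.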

Nc1nnc(CN[C@@H]2C[C@H]2c2ccc(OCc3ccccc3)cc2)o1 [vafidemstat]
Maximum tolerated dose (platelet levels; MAD, 5 days): 2.5 mg/day | Minimum intolerable dose (MID) as defined per protocol (platelet levels; MAD, 5 days): 4 mg/day | Platelet levels (platelet levels; any SAD dose level or up to MAD dose III (1.0 mg/day)): no variations | Platelet level drops from baseline versus exposure (platelet levels; at Cmax,ss of ~ 100 ng/mL and AUCss of ~ 1000 ng·h/mL): ~ 50% | Number of AEs related to the study treatment ([1]; MAD stage, healthy young volunteers, with vafidemstat): 44 | Number of TEAEs (% of total TEAEs): Asthenia ([1]; MAD, 0.2 mg/day, n = 6): 2 (3.3) n (%) | Number of TEAEs (% of total TEAEs): Dizziness postural ([1]; MAD, 0.2 mg/day, n = 6): 1(1.6) n (%) | Number of TEAEs (% of total TEAEs): Feeling hot ([1]; MAD, 0.2 mg/day, n = 6): 1(1.6) n (%) | Number of TEAEs (% of total TEAEs): Headache ([1]; MAD, 0.2 mg/day, n = 6): 3 (4.9) n (%) | Number of TEAEs (% of total TEAEs): Hematoma ([1]; MAD, 0.2 mg/day, n = 6): 1 (1.6) n (%) | Number of TEAEs (% of total TEAEs): Muscle spasms ([1]; MAD, 0.2 mg/day, n = 6): 1(1.6) n (%) | Number of TEAEs (% of total TEAEs): Palpitations ([1]; MAD, 0.2 mg/day, n = 6): 1 (1.6) n (%) | Number of TEAEs (% of total TEAEs): Total ([1]; MAD, 0.2 mg/day, n = 6): 10 (16.4) n (%) | Number of TEAEs (% of total TEAEs): Apathy ([1]; MAD, 0.6 mg/day, n = 6): 1 (1.6) n (%) | Number of TEAEs (% of total TEAEs): Asthenia ([1]; MAD, 0.6 mg/day, n = 6): 1 (1.6) n (%) | Number of TEAEs (% of total TEAEs): Blunted affect ([1]; MAD, 0.6 mg/day, n = 6): 2 (3.3) n (%) | Number of TEAEs (% of total TEAEs): Daydreaming ([1]; MAD, 0.6 mg/day, n = 6): 1 (1.6) n (%) | Number of TEAEs (% of total TEAEs): Dyspepsia ([1]; MAD, 0.6 mg/day, n = 6): 1 (1.6) n (%) | Number of TEAEs (% of total TEAEs): Euphoric mood ([1]; MAD, 0.6 mg/day, n = 6): 1 (1.6) n (%) | Number of TEAEs (% of total TEAEs): Feeling drunk ([1]; MAD, 0.6 mg/day, n = 6): 1 (1.6) n (%) | Number of TEAEs (% of total TEAEs): Headache ([1]; MAD, 0.6 mg/day, n = 6): 1 (1.6) n (%) | Number of TEAEs (% of total TEAEs): Somnolence ([1]; MAD, 0.6 mg/day, n = 6): 2 (3.3) n (%) | Number of TEAEs (% of total TEAEs): Total ([1]; MAD, 0.6 mg/day, n = 6): 11 (18.0) n (%) | Number of TEAEs (% of total TEAEs): Asthenia ([1]; MAD, 1.0 mg/day, n = 6): 1 (1.6) n (%) | Number of TEAEs (% of total TEAEs): Constipation ([1]; MAD, 1.0 mg/day, n = 6): 1 (1.6) n (%) | Number of TEAEs (% of total TEAEs): Dizziness postural ([1]; MAD, 1.0 mg/day, n = 6): 1 (1.6) n (%) | Number of TEAEs (% of total TEAEs): Dry mouth ([1]; MAD, 1.0 mg/day, n = 6): 4 (6.5) n (%) | Number of TEAEs (% of total TEAEs): Feeling cold ([1]; MAD, 1.0 mg/day, n = 6): 3 (4.9) n (%) | Number of TEAEs (% of total TEAEs): Headache ([1]; MAD, 1.0 mg/day, n = 6): 2 (3.3) n (%) | Number of TEAEs (% of total TEAEs): Nasopharyngitis ([1]; MAD, 1.0 mg/day, n = 6): 1 (1.6) n (%) | Number of TEAEs (% of total TEAEs): Total ([1]; MAD, 1.0 mg/day, n = 6): 13 (21.3) n (%) | Number of TEAEs (% of total TEAEs): Dry mouth ([1]; MAD, 1.5 mg/day, n = 6): 3 (4.9) n (%) | Number of TEAEs (% of total TEAEs): Headache ([1]; MAD, 1.5 mg/day, n = 6): 2 (3.3) n (%) | Number of TEAEs (% of total TEAEs): Salivary hypersecretion ([1]; MAD, 1.5 mg/day, n = 6): 1 (1.6) n (%) | Number of TEAEs (% of total TEAEs): Somnolence ([1]; MAD, 1.5 mg/day, n = 6): 1 (1.6) n (%) | Number of TEAEs (% of total TEAEs): Total ([1]; MAD, 1.5 mg/day, n = 6): 7 (11.5) n (%) | Number of TEAEs (% of total TEAEs): Dry mouth ([1]; MAD, 2.5 mg/day, n = 6): 1 (1.6) n (%) | Number of TEAEs (% of total TEAEs): Total ([1]; MAD, 2.5 mg/day, n = 6): 1 (1.6) n (%) | Number of TEAEs (% of total TEAEs): Headache ([1]; MAD, 4.0 mg/day, n = 3): 2 (3.3) n (%) | Number of TEAEs (% of total TEAEs): Total ([1]; MAD, 4.0 mg/day, n = 3): 2 (3.3) n (%) | Number of treatment-related AEs ([2]; SAD stage, subjects receiving vafidemstat): 12 | Number of TEAEs (% of total TEAEs): Headache ([2]; SAD, 0.2 mg, n = 6): 1 (7.7) n (%) | Number of TEAEs (% of total TEAEs): Total ([2]; SAD, 0.2 mg, n = 6): 1 (7.7) n (%) | Number of TEAEs (% of total TEAEs): Euphoric mood ([2]; SAD, 0.6 mg, n = 6): 1 (7.7) n (%) | Number of TEAEs (% of total TEAEs): Feeling hot ([2]; SAD, 0.6 mg, n = 6): 1 (7.7) n (%) | Number of TEAEs (% of total TEAEs): Headache ([2]; SAD, 0.6 mg, n = 6): 1 (7.7) n (%) | Number of TEAEs (% of total TEAEs): Total ([2]; SAD, 0.6 mg, n = 6): 3 (23.1) n (%) | Number of TEAEs (% of total TEAEs): Musculoskeletal stiffness ([2]; SAD, 1.5 mg, n = 6): 1 (7.7) n (%) | Number of TEAEs (% of total TEAEs): Paresthesia ([2]; SAD, 1.5 mg, n = 6): 1 (7.7) n (%) | Number of TEAEs (% of total TEAEs): Total ([2]; SAD, 1.5 mg, n = 6): 2 (15.4) n (%) | Number of TEAEs (% of total TEAEs): Abdominal discomfort ([2]; SAD, 2.5 mg, n = 6): 1 (7.7) n (%) | Number of TEAEs (% of total TEAEs): Asthenia ([2]; SAD, 2.5 mg, n = 6): 1 (7.7) n (%) | Number of TEAEs (% of total TEAEs): Dry mouth ([2]; SAD, 2.5 mg, n = 6): 1 (7.7) n (%) | Number of TEAEs (% of total TEAEs): Total ([2]; SAD, 2.5 mg, n = 6): 3 (23.1) n (%) | Number of TEAEs (% of total TEAEs): Blunted affect ([2]; SAD, 4.0 mg, n = 6): 1 (7.7) n (%) | Number of TEAEs (% of total TEAEs): Euphoric mood ([2]; SAD, 4.0 mg, n = 6): 1 (7.7) n (%) | Number of TEAEs (% of total TEAEs): Headache ([2]; SAD, 4.0 mg, n = 6): 1 (7.7) n (%) | Number of TEAEs (% of total TEAEs): Total ([2]; SAD, 4.0 mg, n = 6): 3 (23.1) n (%) | Blood–brain barrier crossing ([3]; CSF cohort, quantifiable CSF concentrations from 2 h post-dose): shown to cross the human blood–brain barrier | Kp at 2 h ([3]; male, human, oral, 2 mg): 0.78 | Kp at 6 h ([3]; male, human, oral, 2 mg): 0.74 | Kp at 12 h ([3]; male, human, oral, 2 mg): 0.92 | Kp at 2 h ([3]; male, human, oral, 4 mg): 0.69 | Kp at 6 h ([3]; male, human, oral, 4 mg): 0.83 | Kp at 12 h ([3]; male, human, oral, 4 mg): 0.91 | concentration at 2 h ([3]; male, human, CSF, oral, 2 mg): 0.239 ng/mL
